According to ChEMBL document CHEMBL4007417, “Target Elucidation by Cocrystal Structures of NADH-Ubiquinone Oxidoreductase of Plasmodium falciparum (PfNDH2) with Small Molecule To Eliminate Drug-Resistant Malaria” (J Med Chem, 2017):
Activity calls are given as the source filed them. The rule behind the calls is not given here.

What was measured:
Plasmodium yoelii [1] = assay: Antimalarial activity against Plasmodium yoelii YM infected in BALB/c mouse assessed as mouse survival at 10 mg/kg, sc administered BID for 4 days starting at 96 hrs post infection, 8 hrs apart by Giemsa-staining based microscopic analysis; assay type: functional
Method in brief: (§1)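 Mice inoculated with 1×106 P. yoelii parasites. Subcutaneous dosing for 4 days starting 96 h post infection, given once daily or twice daily 8 h apart. Parasitemia followed on Giemsa-stained blood smears. Survival recorded at 40 days post infection; groups of n=3. DMSO-only mice served as untreated controls.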

Plasmodium yoelii [2] = assay: Antimalarial activity against Plasmodium yoelii YM infected in BALB/c mouse assessed as time duration for parasite cure at 90 mg/kg, sc administered BID for 4 days starting at 96 hrs post infection, 8 hrs apart by Giemsa-staining based microscopic analysis; assay type: functional
Method in brief: (§2)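 P. yoelii-infected mice, n=3 per group. Subcutaneous injection twice daily, 8 h apart, for 4 days starting at 96 h post infection. Growth inhibition read from blood smears at 24 h post treatment. Cure time taken as the minimum period to cure all mice in the group. DMSO controls included.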

Plasmodium yoelii [3] = assay: Antimalarial activity against Plasmodium yoelii YM infected in BALB/c mouse assessed as mouse survival at 30 mg/kg, sc administered BID for 4 days starting at 96 hrs post infection, 8 hrs apart by Giemsa-staining based microscopic analysis; assay type: functional; method in brief: as §1
Plasmodium yoelii [4] = assay: Antimalarial activity against Plasmodium yoelii YM infected in BALB/c mouse assessed as time duration for parasite cure at 10 mg/kg, sc administered BID for 4 days starting at 96 hrs post infection, 8 hrs apart by Giemsa-staining based microscopic analysis; assay type: functional; method in brief: as §2
Plasmodium yoelii [5] = assay: Antimalarial activity against Plasmodium yoelii YM infected in BALB/c mouse assessed as parasite growth inhibition at 10 mg/kg, sc administered BID for 4 days starting at 96 hrs post infection, 8 hrs apart by Giemsa-staining based microscopic analysis; assay type: functional; conditions: read-out: GI; method in brief: as §2
Plasmodium yoelii [6] = assay: Antimalarial activity against Plasmodium yoelii YM infected in BALB/c mouse assessed as parasite cure level at 10 to 90 mg/kg, ip administered on days 1 post infection by Giemsa-stained microscopic analysis; assay type: functional, organism-based
Method in brief: (§3)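 Mice (groups of three) inoculated with 1×10^6 P. yoelii parasites. Single intraperitoneal dose of 10, 30 or 90 mg/kg given 24 h after inoculation. DMSO-only untreated group included. Outcome followed by blood-smear microscopy for cure, with survival scored at 40 days post infection.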

Plasmodium yoelii [7] = assay: Antimalarial activity against Plasmodium yoelii YM infected in BALB/c mouse assessed as parasite growth inhibition at 90 mg/kg, sc administered BID for 4 days starting at 96 hrs post infection, 8 hrs apart by Giemsa-staining based microscopic analysis; assay type: functional; conditions: read-out: GI; method in brief: as §2
Plasmodium yoelii [8] = assay: Antimalarial activity against Plasmodium yoelii YM infected in BALB/c mouse assessed as mouse survival at 90 mg/kg, sc administered BID for 4 days starting at 96 hrs post infection, 8 hrs apart by Giemsa-staining based microscopic analysis; assay type: functional; method in brief: as §1
Plasmodium falciparum [9] = assay: Antimalarial activity against […] asexual blood stage Plasmodium falciparum 3D7 after 72 hrs by SYBR green-based fluorometric analysis; assay type: functional; conditions: 3D7, 72 h
Method in brief: (§4)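 Mid-ring-stage cultures (~6-10 h post-invasion) at 1% parasitemia and 2% hematocrit, in triplicate. Twofold serial dilutions from a top concentration of 100 nM. Incubated 72 h at 37 °C under 5% CO2/5% O2/90% N2. Lysis buffer containing 5×SYBR Green I added, 20 min in the dark, fluorescence read at ex 485/em 538 nm. EC50 derived.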

Plasmodium yoelii [10] = assay: Antimalarial activity against Plasmodium yoelii YM infected in BALB/c mouse assessed as parasite growth inhibition at 30 mg/kg, sc administered BID for 4 days starting at 96 hrs post infection, 8 hrs apart by Giemsa-staining based microscopic analysis; assay type: functional; conditions: read-out: GI; method in brief: as §2
Plasmodium yoelii [11] = assay: Antimalarial activity against Plasmodium yoelii YM infected in BALB/c mouse assessed as time duration for parasite cure at 30 mg/kg, sc administered BID for 4 days starting at 96 hrs post infection, 8 hrs apart by Giemsa-staining based microscopic analysis; assay type: functional; method in brief: as §2
Plasmodium falciparum [12] = assay: Antimalarial activity against multi drug-resistant asexual blood stage Plasmodium falciparum Fab9 after 72 hrs by SYBR green-based fluorometric analysis; assay type: functional; conditions: Fab9, 72 h; method in brief: as §4
Plasmodium falciparum [13] = assay: Antimalarial activity against sulfadoxine-pyrimethamine/mefloquine resistant asexual blood stage Plasmodium falciparum CP286 after 72 hrs by SYBR green-based fluorometric analysis; assay type: functional; conditions: CP286, 72 h; method in brief: as §4
Plasmodium falciparum [14] = assay: (§5) Antimalarial activity against quinine-resistant asexual blood stage Plasmodium falciparum 3D7 assessed as reduction in parasite recrudescence at 10 times EC50 for 72 hrs measured after 28 days post invasion by Giemsa staining-based light microscopic analysis; assay type: functional
Method in brief: (§6)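 Parasite cultures exposed for 72 h to 10× EC50 of inhibitor. Drug then removed and cultures maintained for 28 days post treatment. Recrudescence monitored by microscopy.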

Plasmodium yoelii [15] = assay: Antimalarial activity against Plasmodium yoelii YM infected in BALB/c mouse assessed as parasite growth inhibition at 5 mg/kg, sc administered QD for 4 days starting at 2 hrs post infection by Giemsa-staining based microscopic analysis; assay type: functional; conditions: read-out: GI
Method in brief: (§7)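 P. yoelii-infected mice, n=3 per group. Subcutaneous injection once daily for 4 days starting at 2 h post infection. Growth inhibition determined at 24 h post treatment by blood-smear microscopy. Cure time taken as the minimum period to cure all mice in the group.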

Plasmodium falciparum [16] = assay: as §5, with “chloroquine/quinine/sulfadoxine-pyrimethamine/amodiaquine-resistant” for “quinine-resistant”, “Dd2” for “3D7”; assay type: functional; method in brief: as §6
Plasmodium yoelii [17] = assay: Antimalarial activity against Plasmodium yoelii YM infected in BALB/c mouse assessed as mouse survival at 30 mg/kg, sc administered QD for 4 days starting at 96 hrs post infection by Giemsa-staining based microscopic analysis; assay type: functional; method in brief: as §1
Plasmodium falciparum [18] = assay: Antimalarial activity against dihydroartemisinin-resistant asexual blood stage Plasmodium falciparum 803 after 72 hrs by SYBR green-based fluorometric analysis; assay type: functional; conditions: Plasmodium falciparum, 803, 72 h; method in brief: as §4
Plasmodium falciparum [19] = assay: Antimalarial activity against chloroquine/quinine/sulfadoxine-pyrimethamine/amodiaquine-resistant asexual blood stage Plasmodium falciparum PC26 after 72 hrs by SYBR green-based fluorometric analysis; assay type: functional; conditions: PC26, 72 h; method in brief: as §4
Plasmodium yoelii [20] = assay: Antimalarial activity against Plasmodium yoelii YM infected in BALB/c mouse assessed as time duration for parasite cure at 30 mg/kg, sc administered QD for 4 days starting at 96 hrs post infection by Giemsa-staining based microscopic analysis; assay type: functional
Method in brief: (§8)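 P. yoelii-infected mice, n=3 per group. Subcutaneous injection once daily for 4 days starting at 96 h post infection. Parasitemia followed on blood-smear microscopy, with inhibition measured at 24 h post treatment. Cure time taken as the minimum period to cure all mice; survival recorded at 40 days. DMSO controls included.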

Plasmodium falciparum [21] = assay: Antimalarial activity against multi drug-resistant asexual blood stage Plasmodium falciparum D10 after 72 hrs by SYBR green-based fluorometric analysis; assay type: functional; conditions: D10, 72 h; method in brief: as §4
Plasmodium yoelii [22] = assay: Antimalarial activity against Plasmodium yoelii YM infected in BALB/c mouse assessed as parasite cure level at 10 mg/kg, ip administered on days 1 post infection by Giemsa-stained microscopic analysis; assay type: functional, organism-based; method in brief: as §3
Plasmodium falciparum [23] = assay: Antimalarial activity against mid/late trophozoite stage of Plasmodium falciparum 3D7 assessed as reduction in parasitemia at 10 times EC50 administered at synchronized early ring stages and then removed from culture at 2 hrs intervals after 34 hrs paraiste invasion stage and measured till 40 hrs post invasion by SYBR green-based fluorometric analysis; assay type: functional; design: scale not given: the % may be the effect or the level left
Method in brief: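 Synchronized early-ring P. falciparum 3D7 treated with about 10×EC50 compound. Compound removed at 2 h intervals starting at t=34 h (trophozoite), then parasites returned to compound-free medium. Maturation through a single ~48 h asexual cycle followed.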

HeLa = assay: Cytotoxicity against human HeLa cells assessed as reduction in cell viability up to 2 uM after 48 hrs by MTT assay; assay type: cell-based
Method in brief: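 HeLa cell viability measured by MTT assay with compound at concentrations up to 2 µM.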

Plasmodium falciparum [24] = assay: Antimalarial activity against chloroquine/quinine-resistant asexual blood stage Plasmodium falciparum S35 after 72 hrs by SYBR green-based fluorometric analysis; assay type: functional; conditions: S35, 72 h; method in brief: as §4
Plasmodium yoelii [25] = assay: Antimalarial activity against Plasmodium yoelii YM infected in BALB/c mouse assessed reduction in parasitemia at 30 mg/kg/day, sc for 4 days by Giemsa-staining based microscopic analysis; assay type: functional, organism-based; method in brief: as §8
Plasmodium falciparum [26] = assay: Antimalarial activity against chloroquine-resistant asexual blood stage Plasmodium falciparum GB4 after 72 hrs by SYBR green-based fluorometric analysis; assay type: functional; conditions: GB4, 72 h; method in brief: as §4
Plasmodium falciparum [27] = assay: Antimalarial activity against Plasmodium falciparum 3D7 assessed as alteration of parasite morphology at 10 times EC50 dosed at ring stage […] by Giemsa staining-based light microscopic analysis; assay type: functional, organism-based
Plasmodium falciparum [28] = assay: Antimalarial activity against dihydroartemisinin-resistant asexual blood stage Plasmodium falciparum 803 assessed as reduction in parasite recrudescence at 10 times EC50 for 72 hrs measured after 28 days post invasion by Giemsa staining-based light microscopic analysis; assay type: functional; method in brief: as §6
Plasmodium yoelii [29] = assay: Antimalarial activity against Plasmodium yoelii YM infected in BALB/c mouse assessed as mouse survival at 5 mg/kg, sc administered QD for 4 days starting at 2 hrs post infection by Giemsa-staining based microscopic analysis; assay type: functional
Method in brief: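 Mice inoculated with 1×106 P. yoelii parasites, then dosed subcutaneously once daily for 4 days starting 2 h post infection. Parasitemia followed by microscopy of blood smears. Survival scored at 40 days post infection in groups of n=3 mice. DMSO-only controls.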

Plasmodium yoelii [30] = assay: Antimalarial activity against Plasmodium yoelii YM infected in BALB/c mouse assessed as parasite growth inhibition at 30 mg/kg, sc administered QD for 4 days starting at 96 hrs post infection by Giemsa-staining based microscopic analysis; assay type: functional; conditions: read-out: GI; method in brief: as §8
Plasmodium falciparum [31] = assay: Antimalarial activity against chloroquine/quinine/sulfadoxine-pyrimethamine/amodiaquine-resistant asexual blood stage Plasmodium falciparum Dd2 after 72 hrs by SYBR green-based fluorometric analysis; assay type: functional; conditions: Dd2, 72 h; method in brief: as §4
Plasmodium falciparum [32] = assay: Antimalarial activity against quinine-resistant asexual blood stage Plasmodium falciparum C2A after 72 hrs by SYBR green-based fluorometric analysis; assay type: functional; method in brief: as §4
Plasmodium yoelii [33] = assay: Antimalarial activity against Plasmodium yoelii YM infected in BALB/c mouse assessed as time duration for parasite cure at 10 mg/kg, sc administered QD for 4 days starting at 96 hrs post infection by Giemsa-staining based microscopic analysis; assay type: functional; method in brief: as §8
Plasmodium yoelii [34] = assay: Antimalarial activity against Plasmodium yoelii YM infected in BALB/c mouse assessed as mouse survival at 10 mg/kg, sc administered QD for 4 days starting at 96 hrs post infection by Giemsa-staining based microscopic analysis; assay type: functional; method in brief: as §1
Plasmodium yoelii [35] = assay: Antimalarial activity against Plasmodium yoelii YM infected in BALB/c mouse assessed as parasite growth inhibition at 10 mg/kg, sc administered QD for 4 days starting at 96 hrs post infection by Giemsa-staining based microscopic analysis; assay type: functional; conditions: read-out: GI; method in brief: as §8
Plasmodium yoelii [36] = assay: Antimalarial activity against Plasmodium yoelii YM infected in BALB/c mouse assessed as time duration for parasite cure at 5 mg/kg, sc administered QD for 4 days starting at 2 hrs post infection by Giemsa-staining based microscopic analysis; assay type: functional; method in brief: as §7

SMILES	survival at 10 mg/kg (Plasmodium yoelii [1]) [%]	Time (Plasmodium yoelii [2]) [days]	survival at 30 mg/kg (Plasmodium yoelii [3]) [%]	Time (Plasmodium yoelii [4]) [days]	inhibition in vivo at 10 mg/kg (Plasmodium yoelii [5]) [%]	Activity (Plasmodium yoelii [6])	inhibition in vivo at 90 mg/kg (Plasmodium yoelii [7]) [%]	survival at 90 mg/kg (Plasmodium yoelii [8]) [%]	EC50 (Plasmodium falciparum [9]) [nM]	inhibition in vivo at 30 mg/kg (Plasmodium yoelii [10]) [%]	Time (Plasmodium yoelii [11]) [days]	inhibition in vivo at 5 mg/kg (Plasmodium yoelii [15]) [%]	survival at 5 mg/kg (Plasmodium yoelii [29]) [%]	further results
C[C@H]1[C@@H](O)O[C@@H]2O[C@@]3(C)CC[C@H]4[C@H](C)CC[C@@H]1[C@@]24OO3 [ARTENIMOL]	100	4	100	15	100	Active	100	100	4.32	100	4			
Cc1c(-c2ccc(Cc3ccc(SC(F)(F)F)cc3)cc2)[nH]c2cccc(F)c2c1=O	0	14	100		0		100	100	5.69	99.8	15	0	0	EC50 (Plasmodium falciparum [12]): 5.46 nM; EC50 (Plasmodium falciparum [13]): 6.24 nM; Activity (Plasmodium falciparum [14]): Active; Activity (Plasmodium falciparum [16]): Active; survival at 30 mg/kg (Plasmodium yoelii [17]): 66.7%; EC50 (Plasmodium falciparum [18]): 4.66 nM; EC50 (Plasmodium falciparum [19]): 4.42 nM; Time (Plasmodium yoelii [20]): 18 days; EC50 (Plasmodium falciparum [21]): 7.7 nM; Activity (Plasmodium yoelii [22]): inactive; Activity (Plasmodium falciparum [23]): >=50%; Activity (HeLa): Non-Toxic; EC50 (Plasmodium falciparum [24]): 4.82 nM; Activity (Plasmodium yoelii [25]): Active; EC50 (Plasmodium falciparum [26]): 3.17 nM; Activity (Plasmodium falciparum [27]): Active; Activity (Plasmodium falciparum [28]): Active; inhibition in vivo at 30 mg/kg (Plasmodium yoelii [30]): 77.4%; EC50 (Plasmodium falciparum [31]): 2.1 nM; EC50 (Plasmodium falciparum [32]): 5.26 nM
CCc1nc(N)nc(N)c1-c1ccc(Cl)cc1 [PYRIMETHAMINE]	100	4	100	4	100	Active	100	100		100	4	100	100	Time (Plasmodium yoelii [33]): 17 days; survival at 10 mg/kg (Plasmodium yoelii [34]): 100%; inhibition in vivo at 10 mg/kg (Plasmodium yoelii [35]): 98.4%; Time (Plasmodium yoelii [36]): 30 days
